According to ChEMBL document CHEMBL4359865, “Synthesis and evaluation of 2,5-furan, 2,5-thiophene and 3,4-thiophene-based derivatives as CXCR4 inhibitors” (Eur J Med Chem, 2019):

What was measured:
[1] = biological target: C-X-C chemokine receptor type 4 (Homo sapiens) (UniProt P61073); assay: Inhibition of biotinylated TN14003 binding to CXCR4 in human MDA-MB-231 cells preincubated for 10 mins followed by biotinylated-TN14003 addition measured after 30 mins by streptavidin-rhodamine staining based fluorescence microscopic analysis; format: cell-based
Method in brief: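 MDA-MB-231 cells (CXCR4-overexpressing) exposed to compound at 1, 10, 100 and 1000 nM for 10 min at room temperature. Cells fixed in chilled 4% paraformaldehyde, rehydrated in PBS, then stained with 0.05 µg/mL biotinylated TN14003 for 30 min at room temperature, washed three times in PBS, and stained with streptavidin-rhodamine (1:150) for 30 min. Read by fluorescence microscopy. EC taken as the lowest concentration, by order of magnitude, giving a significant drop in fluorescence versus control.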

[2] = biological target: C-X-C chemokine receptor type 4 (Homo sapiens) (UniProt P61073); assay: Inhibition of CXCR4-mediated chemotaxis in human MDA-MB-231 cells assessed as reduction in CXCL12alpha-induced cell invasion at 100 nM incubated for 22 hrs by hematoxylin/eosin dye-based matrigel assay relative to control
Method in brief: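 Run in a Matrigel invasion chamber. The bottom chamber held CXCL12 (200 ng/mL). MDA-MB-231 cells were treated with compound at 100 nM, placed in the top chamber, and incubated 22 h in a humidified incubator. Non-invading cells were swabbed off; cells in the bottom chamber were H&E-stained, fixed in methanol and counted. Results given as % inhibition of invasion versus negative control.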

Mus musculus = assay: Antiinflammatory activity in C57BL/6J mouse assessed as inhibition of carrageenan-induced paw edema at 10 mg/kg, ip daily dosed 30 mins after carrageenan challenge and measured after 74 hrs carrageenan challenge and 2 hrs post last dose by caliper method relative to control; format: functional
[3] = Toxicity in C57BL/6J mouse at 10 mg/kg, ip; format: organism-based; details: in vivo

Sequence of C-X-C chemokine receptor type 4 (Homo sapiens) (P61073 whole entry): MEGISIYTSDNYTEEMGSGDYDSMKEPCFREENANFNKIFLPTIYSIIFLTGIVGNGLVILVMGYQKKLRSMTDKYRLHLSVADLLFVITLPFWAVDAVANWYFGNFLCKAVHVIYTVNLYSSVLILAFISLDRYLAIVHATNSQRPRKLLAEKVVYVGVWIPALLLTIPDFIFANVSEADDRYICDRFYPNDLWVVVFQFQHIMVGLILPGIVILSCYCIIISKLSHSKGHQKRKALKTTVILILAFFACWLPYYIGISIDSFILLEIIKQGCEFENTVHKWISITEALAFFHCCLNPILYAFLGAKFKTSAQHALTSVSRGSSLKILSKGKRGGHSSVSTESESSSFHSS

Row | Structure (SMILES) | EC [1] [nM] | inhibition [2] [%] | inhibition in vivo at 10 mg/kg (Mus musculus) [%] | Activity [3]
1 | FC(F)(F)c1ccc(NCc2ccc(CNc3ccc(C(F)(F)F)cc3)s2)cc1 | > 1000 | – | – | –
2 | Cc1ccc(NCc2cscc2CNc2ccc(C)cc2)cc1 | > 1000 | – | – | –
3 | COc1cccc(NCc2ccc(CNc3cccc(OC)c3)o2)c1 | > 1000 | – | – | –
4 | Clc1ccc(NCc2ccc(CNc3ccc(Cl)cc3)o2)cc1 | 10 | 48 | 17 | Non-Toxic
5 | c1ccc(NCc2ccc(CNc3ccccc3)s2)cc1 | 1 | 68 | 30 | Non-Toxic
6 | c1cc(CN2CCSCC2)sc1CN1CCSCC1 | 1 | 88 | – | Non-Toxic
7 | Clc1ccc(NCc2cscc2CNc2ccc(Cl)cc2)cc1 | > 1000 | – | – | –
8 | Cc1cccc(NCc2ccc(CNc3cccc(C)c3)s2)c1 | > 1000 | – | – | –
9 | CN1CCN(Cc2ccc(CN3CCN(C)CC3)s2)CC1 | 100 | 86 | – | –
10 | COc1ccccc1NCc1ccc(CNc2ccccc2OC)o1 | 100 | 5 | – | –
11 | CN1CCN(Cc2ccc(CN3CCN(C)CC3)o2)CC1 | 10 | 82 | – | Non-Toxic
12 | Clc1cccc(NCc2cscc2CNc2cccc(Cl)c2)c1 | > 1000 | – | – | –
13 | FC(F)(F)c1cccc(NCc2ccc(CNc3cccc(C(F)(F)F)c3)s2)c1 | 100 | 77 | – | Non-Toxic
14 | Clc1cccc(NCc2ccc(CNc3cccc(Cl)c3)o2)c1 | > 1000 | – | – | –
15 | Clc1ccccc1NCc1ccc(CNc2ccccc2Cl)s1 | 10 | 93 | > 5 | Non-Toxic
16 | CCc1cccc(NCc2ccc(CNc3cccc(CC)c3)o2)c1 | > 1000 | – | – | –
17 | Cc1cccc(NCc2cscc2CNc2cccc(C)c2)c1 | > 1000 | – | – | –
18 | c1ccc(NCc2ccc(CNc3ccccc3)o2)cc1 | > 1000 | – | – | –
19 | CCc1ccccc1NCc1ccc(CNc2ccccc2CC)o1 | 1000 | – | – | –
20 | Fc1ccc(NCc2cscc2CNc2ccc(F)cc2)cc1 | > 1000 | – | – | –
21 | COc1ccc(NCc2ccc(CNc3ccc(OC)cc3)o2)cc1 | > 1000 | – | – | –
22 | c1cc(CN2CCOCC2)sc1CN1CCOCC1 | > 1000 | – | – | –
23 | c1ccc(NCc2ccc(CNc3ccccn3)cc2)nc1 | – | – | 40 | Non-Toxic

More lines, main results first:

Row | EC [1] [nM] | Structure (SMILES) | inhibition [2] [%] | inhibition in vivo at 10 mg/kg (Mus musculus) [%] | Activity [3]
24 | > 1000 | FC(F)(F)c1ccc(NCc2ccc(CNc3ccc(C(F)(F)F)cc3)o2)cc1 | – | – | –
25 | > 1000 | FC(F)(F)c1ccccc1NCc1ccc(CNc2ccccc2C(F)(F)F)s1 | – | – | –
26 | 1 | Clc1ccc(NCc2ccc(CNc3ccc(Cl)cc3)s2)cc1 | 22 | – | –
27 | > 1000 | Fc1cccc(NCc2ccc(CNc3cccc(F)c3)s2)c1 | – | – | –
28 | > 1000 | CCc1ccc(NCc2ccc(CNc3ccc(CC)cc3)o2)cc1 | – | – | –
29 | > 1000 | FC(F)(F)c1cccc(NCc2ccc(CNc3cccc(C(F)(F)F)c3)o2)c1 | – | – | –
30 | 100 | Cc1ccc(NCc2ccc(CNc3ccc(C)cc3)s2)cc1 | 49 | – | Non-Toxic
31 | > 1000 | Cc1ccccc1NCc1ccc(CNc2ccccc2C)o1 | – | – | –
32 | > 1000 | Fc1cccc(NCc2cscc2CNc2cccc(F)c2)c1 | – | – | –
33 | 1000 | CCc1ccccc1NCc1ccc(CNc2ccccc2CC)s1 | – | – | –
34 | 10 | COc1ccc(NCc2ccc(CNc3ccc(OC)cc3)s2)cc1 | 84 | – | Non-Toxic
35 | 10 | c1cc(CN2CCSCC2)oc1CN1CCSCC1 | 79 | – | –
36 | 10 | Cc1ccccc1NCc1ccc(CNc2ccccc2C)s1 | 61 | – | Non-Toxic
37 | 100 | Fc1ccc(NCc2ccc(CNc3ccc(F)cc3)o2)cc1 | 53 | 31 | Non-Toxic
38 | 100 | FC(F)(F)c1ccccc1NCc1ccc(CNc2ccccc2C(F)(F)F)o1 | 24 | – | –
39 | 100 | Clc1cccc(NCc2ccc(CNc3cccc(Cl)c3)s2)c1 | 51 | – | Non-Toxic
40 | > 1000 | CCc1ccc(NCc2cscc2CNc2ccc(CC)cc2)cc1 | – | – | –

Row | EC [1] [nM] | Structure (SMILES) | inhibition [2] [%] | inhibition in vivo at 10 mg/kg (Mus musculus) [%] | Activity [3]
41 | > 1000 | CSc1ccc(NCc2ccc(CNc3ccc(SC)cc3)o2)cc1 | – | – | –
42 | 100 | CSc1ccc(NCc2ccc(CNc3ccc(SC)cc3)s2)cc1 | 88 | – | –
43 | 10 | Fc1ccccc1NCc1ccc(CNc2ccccc2F)o1 | 71 | – | Non-Toxic
44 | 10 | c1ccc(NCc2cscc2CNc2ccccc2)cc1 | 72 | – | Non-Toxic
45 | > 1000 | Fc1ccc(NCc2ccc(CNc3ccc(F)cc3)s2)cc1 | – | – | –
46 | 100 | Cc1ccc(NCc2ccc(CNc3ccc(C)cc3)o2)cc1 | 75 | 15 | Non-Toxic
47 | > 1000 | CCc1ccc(NCc2ccc(CNc3ccc(CC)cc3)s2)cc1 | – | – | –
48 | > 1000 | Fc1cccc(NCc2ccc(CNc3cccc(F)c3)o2)c1 | – | – | –
49 | > 1000 | CCc1cccc(NCc2ccc(CNc3cccc(CC)c3)s2)c1 | – | – | –
50 | 1000 | Fc1ccccc1NCc1ccc(CNc2ccccc2F)s1 | – | – | –
51 | 10 | COc1ccccc1NCc1ccc(CNc2ccccc2OC)s1 | 52 | – | Non-Toxic
52 | > 1000 | Clc1ccccc1NCc1ccc(CNc2ccccc2Cl)o1 | – | – | –
53 | > 1000 | Cc1cccc(NCc2ccc(CNc3cccc(C)c3)o2)c1 | – | – | –
54 | 1000 | c1cc(CN2CCOCC2)oc1CN1CCOCC1 | – | – | –
55 | > 1000 | FC(F)(F)c1cccc(NCc2cscc2CNc2cccc(C(F)(F)F)c2)c1 | – | – | –
56 | > 1000 | FC(F)(F)c1ccc(NCc2cscc2CNc2ccc(C(F)(F)F)cc2)cc1 | – | – | –
57 | 1000 | COc1cccc(NCc2ccc(CNc3cccc(OC)c3)s2)c1 | – | – | –
